Screening results (PubChem BioAssay)
CHOP inh: CHOP inhibition in unfolded protein response | inhibition, % at 10 µM | CHO-K1 CHOP-promoter luciferase, tunicamycin-induced, 15-18 h | AID 2732 | 220,000 compounds, 3.8% hits;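 active = compounds that reduced the stress-induced luciferase reporter signal by more than about 70% of percent inhibition, limit read from the data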;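 note: 0% = tunicamycin plus vehicle and 100% = wells without tunicamycin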
Arbovirus inh: antivirals against arbovirus infection. arbovirus infection cell-based antiviral screen. 200,000 compounds, 0.37% hits. inhibition, % at 10 µM. AID 1251; in the data active = inhibition above about 30%
Rad51 HR inh: Rad51 (human) homologous recombination inhibition; Q06609; hRad51 DNA strand exchange, fluorescence dequenching; inhibition, % at 10 µM; 200,000 compounds, 0.085% hits;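 active = inhibition above 40% at the single screening dose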;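 note: 0% = DMSO control wells and 100% = blanks with heterologous ssDNA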
Target sequence (Q06609 whole entry, looked up): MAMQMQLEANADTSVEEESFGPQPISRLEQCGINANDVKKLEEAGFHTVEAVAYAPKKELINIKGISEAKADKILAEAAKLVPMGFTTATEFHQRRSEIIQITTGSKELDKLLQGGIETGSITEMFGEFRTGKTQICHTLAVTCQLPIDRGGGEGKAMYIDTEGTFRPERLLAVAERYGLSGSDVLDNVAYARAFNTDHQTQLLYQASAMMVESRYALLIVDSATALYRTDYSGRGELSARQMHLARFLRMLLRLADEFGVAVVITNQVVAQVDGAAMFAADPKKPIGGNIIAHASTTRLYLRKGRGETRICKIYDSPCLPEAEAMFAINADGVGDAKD
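Material: human Rad51–ssDNA filaments; Probe or stimulus: labelled 47-mer dsDNA for strand exchange; Doses: single 10 µM dose; Incubation: 37 °C 15-min filament assembly, 30-min compound preincubation, 15-min exchange; Technique: FRET fluorescence dequenching, excitation 485 nm, emission 520 nm; Measure: Fluorescence-based percent inhibition, control- and blank-normalised; Benchmarks: plate control and blank wells.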
PKD1 kinase inh: blocks activity of human protein kinase D1; Q15139; PKD1 kinase fluorescence polarization assay; inhibition, % (concentration not given with the values); 200,000 compounds, 0.056% hits
Lmaj promast: reduces viability of Leishmania major promastigotes; resazurin fluorescence viability; 200,000 compounds, 9% hits; inhibition, % at 10 µM;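 note: promastigotes grown with compound for 44 hours at 28 °C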
Wee1 stabilizer: inhibitors of human Wee1 degradation; P30291; HeLa Luc-Wee1K328M stability, luciferase luminescence; 100% = proteasome inhibitor MG132 effect; reporter increase, % at 5 µM; 220,000 compounds, 1.2% hits; AID 1321;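 active = activation above the mean of all tested compounds plus 3 SD, set per screening run, cut at about 8.8% in these data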;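 note: cells exposed to compound for 20 h before luminescence read; 0% = DMSO alone and 100% = MG132 at 30 µM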
* = called active by the depositor; i = inactive; . = no result shown. Sampled rows, rich in hits. Any-hit rate of the full collection: about 12%. Cut-off read from the data, not from the text of the source, unless noted: active = inhibition above about 50%; inactive = the rest.

SMILES	CHOP inh	Arbovirus inh	Rad51 HR inh	PKD1 kinase inh	Lmaj promast	Wee1 stabilizer
COC(=O)c1c(-c2c(Cl)cccc2Cl)noc1NC(=O)NN1CCCCC1	26.7	.	2.1	.	.	-1.8
Cc1ccc(C(c2nnnn2C2CCCCC2)N(C)C2CCCCC2)cc1 (configuration not stated)	62.8	-24.8	6.8	-0.3	71.5*	-2.1
C/C=C/C=N/Nc1nc(C)cc(=O)[nH]1	23.9	2.2	2.4	0.9	0.2	-0.2
C1CCCCCC(NCCN2CCNCC2)CCCCC1	-25.6	.	.	.	.	1.2
O=C(N/N=C1/CCCc2ccccc21)c1cc([N+](=O)[O-])cc([N+](=O)[O-])c1	56.6	-16.1	-5.1	-8.2	11.4	-0.2
CC1(C)Cc2c(c(N3CCCC3)nc3sc4c(N5CCN(CCO)CC5)ncnc4c23)CO1	27.4	-13.1	.	9.8	74.5*	-2.9
COc1ccc(-n2c(COc3cccc4ccccc34)nnc2SCC(=O)NCc2ccco2)cc1	50.2	-31.8	3.1	-4.6	98.4*	-0.9
Cc1cccc(NC(=O)c2ccc(S(=O)(=O)N(C)C)cc2)c1	-12.6	15.3	-0.2	-16.9	-4.2	-1.2
COc1ccc(/C=C/C(=O)c2ccc(O)cc2)cc1CN1CCOCC1	-65.0	-13.5	.	11.6	97.7*	6.3
c1ccc2c(c1)CCN(c1ncnc3c1[nH]c1ccccc13)C2	70.7*	-16.0	.	.	.	.
COc1cccc2[nH]c3c(N4CCC5(CC4)OCCO5)ncnc3c12	5.6	.	9.0	.	.	-2.8
CCNc1sc(C(=O)c2cccs2)c(N)c1-c1nc2ccccc2s1	78.2*	-6.5	-8.2	6.7	5.7	2.5
CCOC(=O)C1=C(C)NC(C)=C(C(=O)OC)C1c1cccc([N+](=O)[O-])c1 (configuration not stated)	19.8	-2.1	-5.4	-5.9	13.9	1.9
Cc1ccc(C(=O)N/N=C2\SCC(=O)N2c2cc(C)ccc2C)cc1	75.3*	0.5	-0.6	-8.5	-2.6	5.2
CCOC(=O)N1CCN(C(=O)c2ccc(Oc3ccc([N+](=O)[O-])cc3)cc2)CC1	9.6	8.5	6.6	-4.3	-3.1	-3.0
N/N=C(/Cc1nc2ccccc2[nH]1)c1ccc([N+](=O)[O-])cc1	-12.2	-3.8	-6.0	5.1	39.4	-1.1
OCCC1CN(Cc2nc3ccccc3s2)CCN1CCc1ccccc1 (configuration not stated)	3.3	-5.0	-5.9	0.5	84.2*	0.7
O=C(CN1C(=O)C2CC=CCC2C1=O)Nc1ccc(S(=O)(=O)Nc2nccs2)cc1 (configuration not stated)	8.8	.	27.5	.	.	-1.0
CCOc1ccc(/C=C2/SC(=S)N(C(C(=O)O)c3ccccc3)C2=O)cc1OCC (configuration not stated)	-0.1	17.1	-1.2	-3.4	-10.4	17.3*
COc1ccc(S(=O)(=O)NC(Cc2cnc[nH]2)C(=O)O)cc1 (configuration not stated)	-0.8	-1.1	-1.1	-4.1	51.1*	0.5
C#CCSc1cc(C(F)(F)F)nc(-c2ccccn2)n1	14.3	7.3	8.1	0.7	4.3	0.2
O=C(/C=C/c1cccs1)N1CCN(c2ccc(O)cc2)CC1	-8.6	-26.6	40.6*	-0.2	75.7*	1.9
O=S(=O)(NCc1ccccc1Cl)c1cccs1	4.6	2.0	17.1	0.5	-1.1	2.9
Cc1ccc(/C=N/NS(=O)(=O)c2ccc([N+](=O)[O-])cc2)o1	17.6	0.4	-2.6	8.7	-6.4	8.3
O=C1CSC(=S)N1CC1CCCO1 (configuration not stated)	39.5	7.2	-9.2	0.0	80.9*	-1.0
SMILES	CHOP inh	Arbovirus inh	Rad51 HR inh	PKD1 kinase inh	Lmaj promast	Wee1 stabilizer
N=c1c2c(ncn1CCN1CCOCC1)Oc1ccc3ccccc3c1C2c1ccccc1 (configuration not stated)	-7.9	-27.9	0.1	2.2	99.2*	-1.4
S=c1nc(C2CC2)n(-c2ccccc2)[nH]1	12.3	.	33.3	.	.	-0.4
O=C(Nc1nnc(C(F)(F)F)s1)c1ccc(Br)s1	65.5	3.7	-2.0	-3.7	10.0	9.8*
COc1ccc(CN(C)C(C)C(=O)Nc2ccc(S(=O)(=O)N3CCCC3)cc2)c(OC)c1OC (configuration not stated)	35.8	3.0	-3.5	-8.2	27.0	1.8
O=C(CCc1ccc(Oc2cc([N+](=O)[O-])cc([N+](=O)[O-])c2)cc1)N1CCCCCC1	49.8	-4.7	.	5.9	98.3*	-0.4
Nc1nc(SCc2ccc([N+](=O)[O-])cc2)c2ncn([C@@H]3O[C@H](CO)[C@H](O)C3O)c2n1 (some centres not stated)	-11.8	.	.	.	.	.
CC1CCN(C(=O)C2CCN(C(=O)c3cc4sccc4n3Cc3ccc(F)cc3)CC2)CC1	71.0*	-2.1	-4.6	4.3	67.0*	2.6
COCCCN(C(=S)NC(=O)C(C)(C)C)c1c(N)n(Cc2ccccc2)c(=O)[nH]c1=O	-4.9	.	9.4	.	.	-0.3
CCN(CC)c1ccc2c(O)cc(=O)oc2c1	3.0	-8.5	-0.8	-6.5	-5.8	-1.0
CCc1cc2cc(C)cc(C)c2nc1SCC(=O)N1CCCC1	87.2*	-6.0	7.9	-5.5	15.2	2.7
Cc1cc(-c2ccc3ccccc3c2)n2ncnc2n1	17.2	4.5	3.3	1.4	1.8	-1.3
COc1ccc(CNC(=O)C2CCC(CNc3nc(=S)[nH]c4ccccc34)CC2)cc1 (configuration not stated)	66.9	-3.9	-26.2	-7.6	7.1	1.4
O=C(Cn1c(=O)[nH]c2ccccc2c1=O)N1CCN(c2cccc(Cl)c2)CC1	28.8	0.9	.	-5.7	-4.2	-2.4
O=C1C(NS(=O)(=O)c2ccccc2)=C(N2CCN(c3ccc(F)cc3)CC2)C(=O)c2ccccc21	-5.9	.	.	.	.	-2.0
O=C(NC(=S)Nc1ccc(Cc2ccncc2)cc1)c1ccccc1Cl	13.6	-12.1	-8.7	2.5	-4.8	0.4
CCc1cccc(OCCCCNCCOC)c1	15.0	2.0	-4.5	-20.7	90.4*	0.2
O=C1CSC(c2nn(-c3ccccc3)cc2-c2cc3ccccc3oc2=O)N1Cc1ccco1 (configuration not stated)	15.5	17.1	-4.8	6.0	51.7*	0.7
NC(=S)N/N=C1/CCSc2ccc3ccccc3c21	75.4*	4.4	.	-2.0	5.3	-3.7
CC(C)NC(=S)Nc1c(N)[nH]c(=O)[nH]c1=O	-2.6	.	6.4	.	.	2.3
CN1CCC(OC(=O)c2ccc(Cl)cc2Cl)CC1	-2.0	-15.7	0.1	6.1	96.3*	-0.2
Cc1cccc(/C=N/n2c(-c3cc(-c4ccccc4)n[nH]3)n[nH]c2=S)c1	74.8*	6.8	-2.3	0.1	4.6	-0.7
